In ChEMBL document CHEMBL4265871, “Novel alkylated azoles as potent antifungals” (Eur J Med Chem, 2017):
Converted amounts (≈) assume the structure as drawn. The source made the active and inactive calls. No cut-off for these calls is given here.

Key:
[1] = system: Candida albicans; assay: Antifungal activity against Candida albicans ATCC 64124 incubated for 48 hrs by modified CLSI M27-A3 protocol based method; assay type: functional; details: ATCC 64124, 48 h
[2] = system: Candida albicans; assay: Antifungal activity against Candida albicans ATCC 10231 incubated for 48 hrs by modified CLSI M27-A3 protocol based method; assay type: functional; details: ATCC 10231, 48 h, read-out: MIC100
In short: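 For C. albicans ATCC 10231, C. krusei ATCC 6258 and C. parapsilosis ATCC 22019, MIC-0 was read, meaning complete growth inhibition. For azole controls, MIC-2 (50% growth inhibition) was reported instead. Caspofungin and voriconazole were tested here; other controls came from earlier work.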

[3] = Selectivity index, ratio of EC50 for toxicity in human BEAS2B cells to MIC100 for antifungal activity against Candida albicans ATCC 10231; assay type: cell-based; details: BEAS-2B cells, read-out: Selectivity Index
In short: (§1)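 Selectivity index is the EC50 against the mammalian line (A549 or BEAS-2B) divided by the MIC against the given fungal strain.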

[4] = system: A549; assay: Toxicity in human A549 cells assessed as cell viability at 15.6 ug/ml incubated for 24 hrs by resazurin dye based assay; details: a549, 24 h
[5] = system: Candida albicans; assay: Fungistatic activity against Candida albicans ATCC 10231 at 0.5 times MIC incubated for 3 to 12 hrs by time kill assay; assay type: functional, organism-based
[6] = Hemolytic activity in mouse erythrocytes assessed as hemolysis level at 3.9 ug/ml incubated for 1 hr at 37 degC; assay type: ADME, cell-based, Erythrocyte; details: read-out: Activity
In short: (§2)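 Mouse erythrocytes incubated 1 h at 37 °C with test agents over 1.95 to 125 µg/mL. Percent lysis is read for each concentration.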

[7] = system: Candida albicans; assay: Fungistatic activity against Candida albicans ATCC 10231 assessed as reduction in microbial growth at 1 times MIC incubated for 24 hrs by time kill assay; assay type: functional
[8] = Hemolytic activity in mouse erythrocytes assessed as hemolysis level at 31.3 ug/ml incubated for 1 hr at 37 degC; assay type: ADME, cell-based, Erythrocyte; details: read-out: Activity; in short: as §2
[9] = Selectivity index, ratio of EC50 for toxicity in human A549 cells to MIC for antifungal activity against Candida parapsilosis ATCC 22019
[10] = system: Candida albicans; assay: Effect on sterol composition in Candida albicans ATCC 10231 assessed as eburicol level at 0.125 ug/mL incubated for […] by GC-MS analysis
[11] = Selectivity index, ratio of […] for toxicity in human BEAS2B cells to MIC50 for antifungal activity against Aspergillus flavus ATCC MYA-3631; assay type: cell-based; details: BEAS-2B cells, read-out: Selectivity Index
[12] = Selectivity index, ratio of EC50 for toxicity in human BEAS2B cells to MIC50 for antifungal activity against Candida glabrata ATCC 2001; assay type: cell-based; details: BEAS-2B cells, read-out: Selectivity Index; in short: as §1
[13] = Selectivity index, ratio of EC50 for toxicity in human A549 cells to MIC50 for antifungal activity against ITC and FLC-resistant Candida albicans ATCC 1237; assay type: cell-based; details: read-out: Selectivity Index; in short: as §1
[14] = system: Candida albicans; assay: Fungistatic activity against Candida albicans ATCC 10231 at 1 times MIC incubated for 3 to 12 hrs by time kill assay; assay type: functional, organism-based
[15] = system: Candida albicans; assay: Antifungal carryover activity against Candida albicans ATCC 10231 assessed as 25% reduction in colony counts at 0.5 to 4 times MIC
[16] = Selectivity index, ratio of EC50 for toxicity in human A549 cells to MIC100 for antifungal activity against Candida albicans ATCC 10231; assay type: cell-based; details: read-out: Selectivity Index; in short: as §1
[17] = system: Aspergillus terreus; assay: Antifungal activity against Aspergillus terreus ATCC MYA-3633 incubated for 48 hrs by CLSI M38-A2 protocol based method; assay type: functional; details: ATCC MYA-3633, 48 h, read-out: MIC100
[18] = system: Candida albicans; assay: Effect on sterol composition in Candida albicans ATCC 64124 assessed as unknown sterol level at 1.95 ug/mL incubated for 10 mins by LC-MS analysis (reference value: 2.67 to 6.98%)
[19] = system: Candida albicans; assay: Effect on growth of Candida albicans ATCC 10231 assessed as increase in microbial growth at 0.5 times MIC incubated for 24 hrs by time kill assay; assay type: functional
[20] = Selectivity index, ratio of EC50 for toxicity in human BEAS2B cells to MIC for antifungal activity against Candida parapsilosis ATCC 22019; details: BEAS-2B cells
[21] = system: BEAS-2B; assay: Toxicity in human BEAS2B cells assessed as cell viability at 15.6 ug/ml incubated for 24 hrs by resazurin dye based assay
[22] = system: Candida albicans; assay: Antifungal activity against ITC and FLC-resistant Candida albicans ATCC 1237 incubated for 48 hrs by modified CLSI M27-A3 protocol based method; assay type: functional; details: ATCC 1237, 48 h
In short: (§3)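 Because these Candida strains show trailing growth, MIC-2 was read, meaning 50% growth inhibition. Caspofungin and voriconazole were tested here; other controls came from earlier work.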

[23] = Selectivity index, ratio of EC50 for toxicity in human BEAS2B cells to MIC50 for antifungal activity against ITC and FLC-resistant Candida albicans ATCC MYA-1003; assay type: cell-based; details: BEAS-2B cells, read-out: Selectivity Index; in short: as §1
[24] = system: Candida albicans; assay: Antifungal activity against ITC and FLC-susceptible Candida albicans ATCC MYA-2876 incubated for 48 hrs by modified CLSI M27-A3 protocol based method; assay type: functional; details: ATCC MYA-2876, 48 h; in short: as §3
[25] = system: Candida albicans; assay: Effect on sterol composition in Candida albicans ATCC 64124 assessed as lanosterol level at 1.95 ug/mL incubated for 10 mins by LC-MS analysis (reference value: 29.38%)
[26] = system: Candida albicans; assay: Induction of membrane permeabilization in Candida albicans ATCC 10231 at 1 to 4 times MIC incubated for 1 hr by propidium iodide staining based fluorescence microscopy; assay type: functional, organism-based
In short: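 C. albicans ATCC 10231 treated at 1× and 4× MIC and stained with propidium iodide, a membrane-impermeant dye, to detect membrane damage. Untreated cells, FLC (7.8 µg/mL) and KANB (C14) (7.8 µg/mL) serve as comparators.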

[27] = system: Candida albicans; assay: Antifungal activity against Candida albicans ATCC 10231 at 0.5 to 4 times MIC incubated for 3 to 24 hrs by time kill assay
[28] = Selectivity index, ratio of EC50 for toxicity in human A549 cells to MIC50 for antifungal activity against ITC and FLC-susceptible Candida albicans ATCC MYA-2310; assay type: cell-based; details: read-out: Selectivity Index; in short: as §1
[29] = system: A549; assay: Toxicity in human A549 cells assessed as reduction in cell viability up to 7.8 ug/ml incubated for 24 hrs by resazurin dye based assay; details: a549, 24 h
[30] = system: Candida albicans; assay: Fungicidal activity against Candida albicans ATCC 10231 assessed as reduction in microbial growth at 4 times MIC incubated for 9 hrs by time kill assay; assay type: functional

SMILES | MIC50 [1] | MIC [2] | selectivity ratio [3] | Activity [5] | hemolysis at 1 h, 3.9 ug/ml [6] | Activity [7] | hemolysis at 1 h, 31.3 ug/ml [8] | selectivity ratio [9] | selectivity ratio [11] | selectivity ratio [12] | selectivity ratio [13] | Activity [14] | selectivity ratio [16] | MIC [17] | selectivity ratio [20] | MIC50 [22] | selectivity ratio [23] | MIC50 [24] | Activity [26] | selectivity ratio [28] | other results
CCCCCCC(O)(Cn1cncn1)c1ccc(Cl)cc1Cl (stereo not given) | 5.7 µM (≈ 1.95 µg/mL) | 0.7 µM (≈ 0.24 µg/mL) | 117 | Active | 0% | 0.25 log10CFU | 92% | 667 | 7 | 14 | 10 | Active | 83 | 11.4 µM (≈ 3.9 µg/mL) | 933 | 5.7 µM (≈ 1.95 µg/mL) | 29 | 2.8 µM (≈ 0.958 µg/mL) | inactive | 10 | viability [4]: > 85%; Activity [10]: 2.93%; Activity [15]: inactive; Activity [18]: 4.25 - 13.04%; Activity [19]: 1 log10CFU; viability [21]: > 85%; Activity [25]: 28.99%; Activity [27]: Dose-dependent effect
CCCCCCCCC(O)(Cn1cncn1)c1ccc(F)cc1F (stereo not given) | 11.6 µM (≈ 3.91 µg/mL) | 5.8 µM (≈ 1.96 µg/mL) | 7 | – | 0% | – | 68.4% | 200 | 0.4 | 7 | 6 | – | 6 | 23.1 µM (≈ 7.79 µg/mL) | 217 | 5.8 µM (≈ 1.96 µg/mL) | 7 | 5.8 µM (≈ 1.96 µg/mL) | inactive | 6 | Activity [29]: Non-Toxic
CCCCCCC(O)(Cn1cncn1)c1ccc(F)cc1F (stereo not given) | 25.2 µM (≈ 7.8 µg/mL) | 6.3 µM (≈ 1.95 µg/mL) | 16 | Active | 0% | 1 log10CFU | 10.4% | 1170 | 2 | 8 | 18 | Active | 18 | 25.2 µM (≈ 7.8 µg/mL) | 1040 | 6.3 µM (≈ 1.95 µg/mL) | 16 | 6.3 µM (≈ 1.95 µg/mL) | inactive | 9 | Activity [30]: >=2 log10CFU; Activity [15]: inactive; Activity [19]: 1 log10CFU; Activity [27]: Dose-dependent effect
